# Experimental data reported in PubChem BioAssay AID488937 (Broad Institute, 2010).
# Inconclusive results are not listed. A number with no mark means an inactive call.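 How the source made its calls: active means compounds whose fitted half-maximal growth inhibition dose is no more than ten times the top tested dose; inconclusive means flat curve inhibiting 30 to 70%, or poor curve fit; inactive means flat within 30%, weaker potency, or rising signal.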
# Assay: single-agent toxicity toward C. albicans – CaCi-2 strain, dry powder, set 3, counter-screen for reversing antifungal drug resistance, dose response (AID 488937)
# Settings: C. albicans CaCi-2 growth, Alamar Blue fluorescence, 48 h; series mostly up to 26 µM; activity change, negative = inhibition: at the top concentration
# Method in brief: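 System: Candida albicans strain CaCi-2 yeast, fluconazole absent; quantity: inoculum A600 0.00015; buffer or medium: RPMI growth medium, no fluconazole added; schedule: 48 h growth at 37 °C, dye 2 h; signal: Alamar Blue fluorescence, final 1:200; read-out: relative yeast growth by fluorescence; benchmarks: geldanamycin as positive (growth inhibition) control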
row,Structure (SMILES),"activity change, negative = inhibition"
1,O=C(c1ccc(Cl)cc1)N1CCN(c2nc3ccccc3s2)CC1,-1.53%
2,COc1cccnc1N1CCN(C(=O)c2ccc(Cl)cc2)CC1,-3.13%
3,COCCC(=O)N1CCN(c2ccccn2)CC1,-10.3%
4,Cc1ccnc(N2CCN(C(=O)c3ccc(Cl)cc3)CC2)c1,-5.16%
5,O=C(c1ccccc1)N1CCN(c2ccccn2)CC1,-14%
6,Cn1ccnc1N1CCN(C(=O)c2ccc(Cl)cc2)CC1,-14%
7,O=C(c1ccc(Cl)cc1)N1CCN(c2cccc(C(F)(F)F)n2)CC1,-5.42%
8,CCCCC(=O)N1CCN(c2ccccn2)CC1,-20.4%
9,O=C(c1ccc(F)cc1)N1CCN(c2ccccn2)CC1,-4.39%
10,CC(C)C(=O)N1CCN(c2ccccn2)CC1,-24.5%
11,O=C(c1ccc(Cl)cc1)N1CCN(c2cnccn2)CC1,-13.9%
12,O=C(c1ccc(Cl)cc1)N1CCN(c2ccc(C(F)(F)F)cn2)CC1,-1.49%
13,N#Cc1cccnc1N1CCN(C(=O)c2ccc(Cl)cc2)CC1,-4.97%
14,O=C(c1ccccc1Cl)N1CCN(c2ccccn2)CC1,-25.8%
15,Cc1ccc(N2CCN(C(=O)c3ccc(Cl)cc3)CC2)nn1,-7.26%
16,O=C(c1ccc(Cl)cc1)N1CCN(c2nccs2)CC1,-6.15%
17,Cc1cccc(N2CCN(C(=O)c3ccc(Cl)cc3)CC2)n1,-16.8%
18,O=C(c1ccc(Cl)cc1)N1CCN(c2nc3ccccc3o2)CC1,-31.6%
19,Cc1ccc(N2CCN(C(=O)c3ccc(Cl)cc3)CC2)nc1,-27.7%
20,COc1ccc(C(=O)N2CCN(c3ccccn3)CC2)cc1,-9.02%
21,O=C(c1ccc(Cl)cc1)N1CCN(c2ncccn2)CC1,2.79%
22,N#Cc1ccc(C(=O)N2CCN(c3ccccn3)CC2)cc1,-6.52%
23,Cc1ccc(C(=O)N2CCN(c3ccccn3)CC2)cc1,-9.55%
